Consider one molecule from ChEMBL document CHEMBL4177761, “Highlights of the Structure-Activity Relationships of Benzimidazole Linked Pyrrolidines Leading to the Discovery of the Hepatitis C Virus NS5A Inhibitor Pibrentasvir (ABT-530)” (J Med Chem, 2018).

Structures are written as SMILES.

Data set [1] is described as follows: Cmax in mouse at 3 mg/kg, po by LC-MS method. The format is ADME, organism-based. As to conditions: in vivo. Also on record: dose 3 mg/kg, route oral. The essentials: (§1)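 Single dose, 3 mg/kg, in mouse or rat. IV vehicle: DMSO:Tween 80:PEG-400:D5W 2:5:20:73 (v/v). PO vehicle: Phosol 53 MCT:PEG-400:Poloxamer 124:Cremophor RH40 40:20:20:20 (w/w). Acetonitrile protein precipitation, then LC-MS/MS in negative-ion MRM against an internal standard; LOQ ~20 ng/mL.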

The nature of data set [2]: AUClast in dog at 1 mg/kg, iv by LC-MS method. Type of data set: ADME, organism-based, Canis lupus familiaris. Also noted: dose 1 mg/kg, route intravenous, time 0 - last. As to conditions: in vivo. An outline of the steps: (§2)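 Single dose in dog or monkey, 1 mg/kg IV or 2.5 mg/kg PO. Plasma drug measured by LC-MS after acetonitrile protein precipitation with an internal standard. Quantified by linear regression of parent/internal-standard peak-area ratio against spiked standards.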

Data set [3] concerns the target T1, Nonstructural protein 5A (Hepatitis C virus) (UniProt Q5L478).
T1 sequence (whole entry): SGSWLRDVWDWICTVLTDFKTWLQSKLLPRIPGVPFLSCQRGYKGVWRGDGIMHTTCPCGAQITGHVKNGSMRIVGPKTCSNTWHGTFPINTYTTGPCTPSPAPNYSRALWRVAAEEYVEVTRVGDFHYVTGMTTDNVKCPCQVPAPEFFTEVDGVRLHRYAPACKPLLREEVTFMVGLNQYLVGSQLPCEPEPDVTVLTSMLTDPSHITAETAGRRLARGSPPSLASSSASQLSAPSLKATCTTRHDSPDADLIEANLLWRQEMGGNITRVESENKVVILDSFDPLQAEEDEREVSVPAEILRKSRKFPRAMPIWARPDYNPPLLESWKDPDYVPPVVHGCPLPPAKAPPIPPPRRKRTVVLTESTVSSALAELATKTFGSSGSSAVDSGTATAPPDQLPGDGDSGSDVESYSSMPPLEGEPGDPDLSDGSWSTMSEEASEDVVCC
Put plainly: Inhibition of NS5A M28T mutant in HuH7 cell infected HCV genotype 1a H77 assessed as decrease in viral replication after 4 days by luciferase reporter gene assay relative to wild type protein. As to conditions: Hepatitis C virus (isolate H77). An outline of the steps:
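Stable subgenomic luciferase replicons in Huh-7 cells: genotype 1a-H77 carrying NS5A substitutions M28T, Q30E, Q30R, Y93C, Y93H or Y93N, tested alongside the wild-type replicon. Cells are incubated 4 days with compound in DMEM with 5% FBS. Luciferase read-out, EC50 by 4-parameter logistic fit, and fold change versus wild type.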
Background: A reporter such as luciferase makes a cellular process visible.

A short description of data set [4]: Tmax in dog at 2.5 mg/kg, po by LC-MS method. Type of data set: ADME, organism-based, Canis lupus familiaris. The conditions noted are these: in vivo. The essentials:
as §2

A short description of data set [5]: Oral bioavailability in dog at 2.5 mg/kg by LC-MS method. The format is ADME, organism-based, Canis lupus familiaris. The conditions noted are these: in vivo. The essentials: as §2
Data set [6] can be described thus: Plasma clearance in dog at 1 mg/kg, iv by LC-MS method. Type of data set: ADME, organism-based, Canis lupus familiaris. An outline of the steps: as §2
Data set [7] can be described thus: Drug level in mouse at 3 mg/kg, po at 24 hrs by LC-MS method. Type of data set: ADME, organism-based. The conditions noted are these: in vivo, read-out: Drug uptake. An outline of the steps: as §1

Usually Cmax stands for the maximum level reached in the sampled fluid or tissue. As a reminder, the AUC(0-t) is the area under the concentration-time curve up to a stated or last time point. Lower therefore signals less exposure. As a reminder, the Tmax is the time from dosing to the highest level. For orientation: bioavailability means dose-corrected exposure relative to a reference, in per cent. Low readings indicate little systemic uptake, high ones much systemic uptake. A word on the clearance: it is a measure of how efficiently the substance is removed, as volume per time. Lower therefore signals inefficient removal.

In data set [1], `COC(=O)N[C@H](C(=O)N1CCC[C@H]1c1nc2cc([C@H]3CC[C@H](c4cc5nc([C@@H]6CCCN6C(=O)[C@@H](NC(=O)OC)[C@@H](C)OC)[nH]c5cc4F)N3c3cc(F)c(N4CCC(c5ccc(F)cc5)CC4)c(F)c3)c(F)cc2[nH]1)[C@@H](C)OC` [PIBRENTASVIR] displayed a Cmax of 1140 nM. Further, the AUC(0-t) in data set [2] turned out to be 10600 ng·h/mL. Also, the fold change (FC) in data set [3] amounted to 2.1. The Tmax in data set [4] was determined as 3.67 h. In data set [5], this molecule showed a bioavailability of 29.8%. For the same molecule, the clearance in data set [6] was 1.62 mL/min/kg. Also, the concentration at 24 h in data set [7] turned out to be 467 nM.
